# Most compounds without a hit are left out; they make up all but 1.9% or so of the library.
# UBC9 SUMO inh: SUMOylation inhibition. P63279. HTRF SUMOylation assay, SAE1/SAE2 + UBC9, in vitro. inhibition, % at 35 µM. 290,000 tested, 0.36% active. AID 2006; in the data active = inhibition above about 50%, passing the limit was not always enough
# IMP-1 inhibitor: blocks Pseudomonas aeruginosa IMP-1 metallo-beta-lactamase | purified IMP-1, nitrocefin hydrolysis, epi-absorbance fluorescence | inhibition, % at 5.6 µM | 290,000 tested, 0.45% active | AID 1556;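 active = inhibition above the mean plus 3 SD of all compounds in the same screening run, cut at about 4.5% in these data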;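 also: 0% = IMP-1 with DMSO and 100% = DMSO wells lacking enzyme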
#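 Material – recombinant IMP-1 enzyme, purified · Amount – IMP-1 0.2 nM before substrate addition · Medium – HEPES buffer pH 7.1 with ZnSO4 and Brij 35 · Timing – 25 °C, 15 min preincubation, 25 min reaction · Measured by – plate fluorescence quenching by hydrolysis product, ex 480/em 530 nm · Read-out – percent enzyme inhibition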
# VIM-2 inh: inhibitors of Pseudomonas aeruginosa VIM-2 metallo-beta-lactamase. 290,000 tested, 0.89% active. inhibition, % at 5.6 µM. AID 1527. purified VIM-2, nitrocefin hydrolysis, epi-absorbance fluorescence;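 active = inhibition above the mean of all tested compounds plus 3 SD, cutoff set per screening run, cut at about 7.5% in these data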;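 also: red hydrolysis product quenches plate fluorescence so inhibitors raise well fluorescence; 0% = enzyme with DMSO and 100% = DMSO without enzyme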
# p-CIP stab down: compounds decreasing mouse p/CIP protein stability. Q05BA5. decrease of EGFP signal, % at 10 µM. 290,000 tested, 0.01% active. F442A p/CIP-EGFP cells, EGFP fluorescence, 16 h;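 active = EGFP signal decrease of at least 30% at 10 µM or well 3 SD below plate mean, unless failing retest; inactive = the rest, including hits failing retest or dose response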
# Fh CTSL1 inh: blocks F. hepatica cathepsin L1 in PFM18AAP counter-screen; recombinant F. hepatica cathepsin L1, Z-Leu-Arg-MCA fluorescence; inhibition, % at 5.96 µM; 300,000 tested, 0.49% active;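 active = inhibition above the mean of all tested compounds plus 3 SD, set per screening campaign, cut at about 17% in these data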;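 also: 0% = plate median of test compound wells and 100% = 1 µM Z-Phe-Ala-diazomethylketone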
# T cell modulator: modulates CD8 T cell binding to vesicles; AID 2052; response (vesicle binding), % at 7 µM; 2C CD8+ T cell-vesicle binding, flow cytometry; hits give low values; 330,000 tested, 0.068% active;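 active = response, share of CD8 T cells binding vesicles, and their 90th percentile fluorescence all below set limits, cut at about 80% in these data, passing the limit was not always enough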;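 also: values below 100% mean blocked vesicle binding to the CD8+ T cells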
#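 Incubation: binding step 1.5 h, 37 °C, antibody labelling 20 min, ice; system: murine 2C transgenic CD8+ T lymphocytes; technique: cytometric PE anti-B7-1 and Alexa647 anti-CD8 signals after 1% paraformaldehyde fixation; also added: QL9-charged Drosophila Ld/ICAM-1/B7-1 vesicles; control set: naked versus QL9-loaded vesicles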
# Active calls of the source: *; i = inactive; . = no result given.
SMILES,UBC9 SUMO inh,IMP-1 inhibitor,VIM-2 inh,p-CIP stab down,Fh CTSL1 inh,T cell modulator
COc1cccc(NC(=O)CN(C)C(=O)c2ccccc2OCc2c(C)noc2C)c1,.,.,.,.,27*,110
Nc1nc(N)c(N=O)c(OCC2CCCCC2)n1,3,-5,-3,7,104*,375
COc1ccc(S(=O)(=O)N2CCN(Cc3cccc(Cl)c3)CC2)cc1,-1,-2,-3,3,1,518
Clc1ccc(C2=CSC3=NCCN23)cc1Cl,19,-5,-3,-2,0,591
O=C(O)C1CC=CCC1C(=O)N1CCCC1 (stereo not given),21,-4,0,-4,18*,952
Oc1oc(-c2ccco2)nc1C=Nc1ccccc1,16,-1,2,-11,3,605
Cc1c(C=O)c2ccccn2c1C(=O)c1cccs1,6,-2,8.3*,-7,0,252
COC(=O)c1ccc(N(C(=O)c2ccco2)C(C(=O)NC2CCCC2)c2ccco2)cc1 (stereo not given),-9,4.5*,3,-5,1,681
Cc1cc(NCc2ccccn2)n2c(nc3ccccc32)c1C#N,22,-2,12*,3,.,.
CC(=O)c1ccc(Nc2c3c(nc4ccccc24)CCCC3)cc1,18,0,5,18,-10,125
O=C(CSc1nc2ccccc2c(=O)n1CC1CCCO1)NCC1CCCO1 (stereo not given),6,-3,-4,-11,-2,304
CC(=O)Nc1ccc(S(=O)(=O)c2ccc(N)cc2)cc1,21,-2,-1,-4,1,i
COc1ccc(C)cc1NC(=O)C(OC(=O)CNC(=O)c1ccc(Br)cc1)c1ccccc1 (stereo not given),-12,-4,-5,-3,18*,68
O=C(COC(=O)CCN1C(=O)/C(=C\C=C\c2ccccc2)SC1=S)Nc1cc(F)ccc1F,48,7.9*,-2,3,-6,200
O=C1C(=O)N(CCCn2ccnc2)C(c2ccc([N+](=O)[O-])cc2)/C1=C(\O)c1ccc2c(c1)OCCO2 (stereo not given),.,.,.,.,.,0.0*
N/C(=N\OS(=O)(=O)c1ccc(Br)cc1)c1ccncc1,-8,-3,-1,-13,29*,294
CC(=O)Nc1ccc(C=C(C(C)=O)C(C)=O)cc1,8,-2,-2,-6,-3,260
N=c1c(C(=O)NCCN2CCOCC2)cc2c(=O)n3ccccc3nc2n1CCCN1CCOCC1,9,-1,6,-3,3,149
O=C(CC1NCCN(Cc2ccccc2)C1=O)Nc1ccccc1 (stereo not given),9,-3,-2,-6,-3,186
CCOC(=O)c1ccc(N=Cc2nc(-c3ccccc3)oc2OC(C)=O)cc1,7,-1,-7,14,31*,460
Cc1cc(Cl)ccc1NC(=S)NCc1ccc(F)cc1,4,-4,-3,-10,3,341
COc1ccccc1NC(=O)c1ccc(NC(=O)COC(=O)c2cccnc2Cl)cc1,.,.,.,.,.,650
COc1cccc(C=Nc2ccc(N3CCOCC3)cc2)c1O,0,-19,-1,9,-4,178
CCCCOc1nc(N2CCOCC2)nc(C)c1[N+](=O)[O-],6,-2,-2,-10,18*,536
CCC(c1nnc(SCC(=O)Nc2cc(Cl)ccc2C#N)n1C1CCCCC1)N(C)C (stereo not given),15,-2,5,-6,0,280
O=C(Nc1ccc(N2CCOCC2)c(Cl)c1)c1cccnc1Cl,27,-4,0,-6,1,456
CCc1ccccc1NNC(=O)c1snnc1C,10,-1,1,-5,5,52*
Cc1nc(SCC(=O)c2ccccc2)c(C#N)c(-c2ccco2)c1C(=O)NCc1ccco1,10,5.0*,6,-4,6,168
Cc1nc(C#N)c(N/N=C/c2cccc(Cl)c2)o1,14,-4,0,-10,1,698
O=C(CCN1CCc2ccccc2CC1)c1ccc2c(c1)OCCO2,3,-2,1,-10,7,297

# Screening data: PubChem BioAssay, several laboratories
